Experimental data published in ChEMBL document CHEMBL4665692, “Synthesis and Antimicrobial Activity of Burkholderia-Related 4-Hydroxy-3-methyl-2-alkenylquinolines (HMAQs) and Their N-Oxide Counterparts” (2020).
Values after ≈ are worked out from the molar mass of the structure shown. Active and inactive are the calls of the source. The rule behind the calls is not given here.

Experiments:
Pseudomonas fluorescens = assay: Antibacterial activity against Pseudomonas fluorescens after 48 hrs by CLSI protocol based broth microdilution assay; format: functional
Outline: (§1)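 Strains (B. subtilis PY79, P. peoriae LMG1611, S. aureus Newman, S. agalactiae ATCC27956, E. coli ATCC25922, P. aeruginosa PA14, P. fluorescens LMG1794, X. campestris Xg, A. pleuropneumoniae) were grown overnight in TSB at 30 °C with shaking, then suspended in Mueller-Hinton broth, final OD600 0.01. Twofold-series compound, 100 to 0.78 μM, from 20 mM DMSO stock. Incubated 48 h, 30 °C, 250 rpm; OD600 read; MIC.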

Fusarium solani = assay: Antifungal activity against Fusarium solani after 48 hrs by CLSI protocol based broth microdilution assay; format: functional
Outline: (§2)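 Molds (A. niger, F. oxyporum, F. solani, Mucorales TM29) were grown 4 days at 25 °C on PDA, and spores were harvested in sterile water and counted by hemacytometer. Spores (2 × 10⁴ mL⁻¹) went into L-glutamine RPMI 1640, MOPS-buffered to pH 7.0, with serially diluted compound (top 100 μM). Incubated 2 days at room temperature; OD600 read; MIC.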

Aspergillus niger = assay: Antifungal activity against Aspergillus niger after 48 hrs by CLSI protocol based broth microdilution assay; format: functional; outline: as §2
Cryptococcus neoformans = assay: Antifungal activity against Cryptococcus neoformans after 48 hrs by CLSI protocol based broth microdilution assay; format: functional
[1] = Antibacterial activity against Paenibacillus peoriae after 48 hrs by CLSI protocol based broth microdilution assay; format: functional; outline: as §1
Xanthomonas campestris = assay: Antibacterial activity against Xanthomonas campestris after 48 hrs by CLSI protocol based broth microdilution assay; format: functional; outline: as §1
Bacillus subtilis = assay: Antibacterial activity against Bacillus subtilis after 48 hrs by CLSI protocol based broth microdilution assay; format: functional; outline: as §1
Streptococcus agalactiae = assay: Antibacterial activity against Streptococcus agalactiae after 48 hrs by CLSI protocol based broth microdilution assay; format: functional; outline: as §1
Candida albicans = assay: Antifungal activity against Candida albicans after 48 hrs by CLSI protocol based broth microdilution assay; format: functional
Pseudomonas aeruginosa = assay: Antibacterial activity against Pseudomonas aeruginosa after 48 hrs by CLSI protocol based broth microdilution assay; format: functional; outline: as §1
Fusarium oxysporum = assay: Antifungal activity against Fusarium oxysporum after 48 hrs by CLSI protocol based broth microdilution assay; format: functional; outline: as §2
[2] = tested on: Actinobacillus pleuropneumoniae; assay: Antibacterial activity against Actinobacillus pleuropneumoniae after 48 hrs by CLSI protocol based broth microdilution assay; format: functional; outline: as §1
Escherichia coli = assay: Antibacterial activity against Escherichia coli after 48 hrs by CLSI protocol based broth microdilution assay; format: functional; outline: as §1
Mucorales = assay: Antifungal activity against Mucorales after 48 hrs by CLSI protocol based broth microdilution assay; format: functional; outline: as §2
Staphylococcus aureus = assay: Antibacterial activity against Staphylococcus aureus after 48 hrs by CLSI protocol based broth microdilution assay; format: functional; outline: as §1
[3] = tested on: hmqA (Burkholderia ambifaria); assay: Inhibition of beta-galactosidase hmqA mutant (Burkholderia ambifaria) by lacZ reporter gene assay

Row | SMILES | MIC (Pseudomonas fluorescens) [µM] | MIC (Fusarium solani) [µM] | MIC (Aspergillus niger) [µM] | MIC (Cryptococcus neoformans) [µM] | MIC [1] [µM] | MIC (Xanthomonas campestris) [µM] | MIC (Bacillus subtilis) [µM] | MIC (Streptococcus agalactiae) [µM] | MIC (Candida albicans) [µM] | MIC (Pseudomonas aeruginosa) [µM] | MIC (Fusarium oxysporum) [µM] | MIC [2] [µM] | MIC (Escherichia coli) [µM] | MIC (Mucorales) [µM] | MIC (Staphylococcus aureus) [µM] | Activity [3]
1 | CCCCCC/C=C/Cc1[nH]c2ccccc2c(=O)c1C | 50 (≈ 14.2 µg/mL) | 6.25 (≈ 1.77 µg/mL) | > 100 | 1.56 (≈ 0.442 µg/mL) | 12.5 (≈ 3.54 µg/mL) | 100 (≈ 28.3 µg/mL) | 1.56 (≈ 0.442 µg/mL) | 1.56 (≈ 0.442 µg/mL) | > 100 | > 100 | 12.5 (≈ 3.54 µg/mL) | 1.56 (≈ 0.442 µg/mL) | 100 (≈ 28.3 µg/mL) | 12.5 (≈ 3.54 µg/mL) | 1.56 (≈ 0.442 µg/mL) | –
2 | CCCCC/C=C/Cc1[nH]c2ccccc2c(=O)c1C | 25 (≈ 6.73 µg/mL) | > 100 | > 100 | 1.56 (≈ 0.42 µg/mL) | 12.5 (≈ 3.37 µg/mL) | 100 (≈ 26.9 µg/mL) | 1.56 (≈ 0.42 µg/mL) | 1.56 (≈ 0.42 µg/mL) | > 100 | 50 (≈ 13.5 µg/mL) | > 100 | 1.56 (≈ 0.42 µg/mL) | 100 (≈ 26.9 µg/mL) | 12.5 (≈ 3.37 µg/mL) | 1.56 (≈ 0.42 µg/mL) | Active
3 | CCCCC/C=C/Cc1c(C)c(=O)c2ccccc2n1O | 25 (≈ 7.13 µg/mL) | > 100 | > 100 | 12.5 (≈ 3.57 µg/mL) | 1.56 (≈ 0.445 µg/mL) | 3.13 (≈ 0.893 µg/mL) | 1.56 (≈ 0.445 µg/mL) | 1.56 (≈ 0.445 µg/mL) | > 100 | 25 (≈ 7.13 µg/mL) | > 100 | 1.56 (≈ 0.445 µg/mL) | 6.25 (≈ 1.78 µg/mL) | > 100 | 1.56 (≈ 0.445 µg/mL) | –
4 | CCCC/C=C/Cc1[nH]c2ccccc2c(=O)c1C | 25 (≈ 6.38 µg/mL) | > 100 | > 100 | 3.13 (≈ 0.799 µg/mL) | 12.5 (≈ 3.19 µg/mL) | 100 (≈ 25.5 µg/mL) | 1.56 (≈ 0.398 µg/mL) | 1.56 (≈ 0.398 µg/mL) | > 100 | > 100 | 12.5 (≈ 3.19 µg/mL) | 3.13 (≈ 0.799 µg/mL) | 100 (≈ 25.5 µg/mL) | 6.25 (≈ 1.6 µg/mL) | 1.56 (≈ 0.398 µg/mL) | Active
5 | CCCCCC/C=C/Cc1c(C)c(=O)c2ccccc2n1O | 25 (≈ 7.49 µg/mL) | > 100 | > 100 | 6.25 (≈ 1.87 µg/mL) | 1.56 (≈ 0.467 µg/mL) | 12.5 (≈ 3.74 µg/mL) | 3.13 (≈ 0.937 µg/mL) | 1.56 (≈ 0.467 µg/mL) | > 100 | 12.5 (≈ 3.74 µg/mL) | > 100 | 1.56 (≈ 0.467 µg/mL) | 6.25 (≈ 1.87 µg/mL) | > 100 | 1.56 (≈ 0.467 µg/mL) | –
6 | CCCC/C=C/Cc1c(C)c(=O)c2ccccc2n1O | 50 (≈ 13.6 µg/mL) | > 100 | > 100 | 50 (≈ 13.6 µg/mL) | 1.56 (≈ 0.423 µg/mL) | 6.25 (≈ 1.7 µg/mL) | 1.56 (≈ 0.423 µg/mL) | 1.56 (≈ 0.423 µg/mL) | > 100 | 50 (≈ 13.6 µg/mL) | > 100 | 1.56 (≈ 0.423 µg/mL) | 25 (≈ 6.78 µg/mL) | > 100 | 1.56 (≈ 0.423 µg/mL) | –
